Results reported in ChEMBL document CHEMBL4190388, “Discovery and Optimization of Indolyl-Containing 4-Hydroxy-2-Pyridone Type II DNA Topoisomerase Inhibitors Active against Multidrug Resistant Gram-negative Bacteria” (J Med Chem, 2018).
Values after ≈ are worked out from the molar mass of the structure shown.

What was measured:
Escherichia coli [1] = experiment: Antibacterial activity against fluoroquinolone resistant Escherichia coli SKM18 by CLSI M100-S17 protocol based method; format: functional
Escherichia coli [2] = experiment: Antibacterial activity against wild type Escherichia coli ATCC 25922 by CLSI M100-S17 protocol based method; format: functional
Escherichia coli [3] = experiment: Antibacterial activity against quinolone resistance Escherichia coli isolate ELZ4251 harboring gyrA/parC mutant by CLSI M100-S17 protocol based method; format: functional
Acinetobacter baumannii [4] = experiment: Antibacterial activity against wild type Acinetobacter baumannii ATCC BAA-747 by CLSI M100-S17 protocol based method; format: functional
Acinetobacter baumannii [5] = experiment: Antibacterial activity against fluoroquinolone resistant Acinetobacter baumannii isolate MMX2240 by CLSI M100-S17 protocol based method; format: functional
Klebsiella pneumoniae = experiment: Antibacterial activity against wild type Klebsiella pneumoniae ATCC 35657 by CLSI M100-S17 protocol based method; format: functional
Escherichia coli [6] = experiment: Antibacterial activity against wild type Escherichia coli ATCC 25922 in presence of HSA by CLSI M100-S17 protocol based method; format: functional
[7] = Inhibition of His tagged Escherichia coli ATCC 25922 DNA gyrase A expressed in Escherichia coli BL21 (DE3) pLysS cells assessed as reduction in enzyme-mediated supercoiling of relaxed plasmid DNA pNO1 after 30 mins in presence of biotinylated TFO1 by fluorescence assay
[8] = Inhibition of Escherichia coli DNA topoisomerase 4 assessed as reduction in decatenation activity using kinetoplast concatenated DNA as substrate after 30 mins by picogreen dye based fluorescence assay
Escherichia coli [9] = experiment: Antibacterial activity against quinolone resistant Escherichia coli by broth microdilution method; format: functional; settings: Escherichia coli
Method in brief: (§1)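 MICs were determined by CLSI broth methods, except that organisms were grown in brain–heart–infusion medium. The panel comprised wild-type and resistant E. coli and A. baumannii strains, including 12 strains whose details are given by reference.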

Escherichia coli [10] = experiment: Antibacterial activity against wild type Escherichia coli by broth microdilution method; format: functional; method in brief: as §1
Escherichia coli [11] = experiment: Antibacterial activity against beta-lactam resistant Escherichia coli by broth microdilution method; format: functional; settings: Escherichia coli; method in brief: as §1
Escherichia coli [12] = experiment: Antibacterial activity against aminoglycoside resistant Escherichia coli by broth microdilution method; format: functional; settings: Escherichia coli; method in brief: as §1
Escherichia coli [13] = experiment: Antibacterial activity against multidrug resistant Escherichia coli by broth microdilution method; format: functional; settings: Escherichia coli; method in brief: as §1
Acinetobacter baumannii [14] = experiment: Antibacterial activity against wild type Acinetobacter baumannii by broth microdilution method; format: functional; method in brief: as §1
Acinetobacter baumannii [15] = experiment: Antibacterial activity against aminoglycoside resistant Acinetobacter baumannii by broth microdilution method; format: functional; settings: Acinetobacter baumannii; method in brief: as §1
Acinetobacter baumannii [16] = experiment: Antibacterial activity against quinolone resistant Acinetobacter baumannii by broth microdilution method; format: functional; settings: Acinetobacter baumannii; method in brief: as §1
Acinetobacter baumannii [17] = experiment: Antibacterial activity against beta-lactam resistant Acinetobacter baumannii by broth microdilution method; format: functional; settings: Acinetobacter baumannii; method in brief: as §1
Acinetobacter baumannii [18] = experiment: Antibacterial activity against carbapenem resistant Acinetobacter baumannii by broth microdilution method; format: functional; settings: Acinetobacter baumannii; method in brief: as §1
Acinetobacter baumannii [19] = experiment: Antibacterial activity against multidrug resistant Acinetobacter baumannii by broth microdilution method; format: functional; settings: Acinetobacter baumannii; method in brief: as §1
Escherichia coli [20] = experiment: Selectivity ratio of MIC for wild type Escherichia coli ATCC 25922 in presence of HSA to MIC for wild type Escherichia coli ATCC 25922; format: functional
Mus musculus [21] = experiment: Terminal half life in CD1 mouse plasma at 10 mg/kg, iv by LC-MS/MS analysis; format: ADME, organism-based; settings: in vivo
Mus musculus [22] = experiment: AUC (0 to 24 hrs) in CD1 mouse plasma at 10 mg/kg, iv by LC-MS/MS analysis; format: ADME, organism-based; parameters: time < 24 hr, dose 10 mg/kg, route intravenous; settings: in vivo
Method in brief: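 CD-1 mice given a single 10 mg/kg iv dose (n = 3), in either 10% DMSO plus 1% Tween 80 in pH 8.0 phosphate buffer or 20% (2-hydroxypropyl)-β-cyclodextrin in pH 4.0 citrate buffer; plasma exposure measured.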

Mus musculus [23] = experiment: Volume of distribution at steady state in CD1 mouse plasma at 10 mg/kg, iv by LC-MS/MS analysis; format: ADME, organism-based; settings: in vivo
[24] = Oral bioavailability in CD1 mouse plasma by LC-MS/MS analysis; format: ADME, organism-based
[25] = Fraction unbound in mouse plasma at 1 uM by equilibrium dialysis method; format: ADME, cell-free

Work on `CCNCc1cc2cc(-c3[nH]c(=O)c(C(=O)O)c(O)c3CC)ccc2n1C` yielded an MIC (Escherichia coli [1]) of 1.6 µg/mL (≈ 4.33 µM), an MIC (Escherichia coli [2]) of 0.39 µg/mL (≈ 1.06 µM) and an MIC (Escherichia coli [3]) of 3.1 µg/mL (≈ 8.39 µM). The MIC (Acinetobacter baumannii [4]) was 0.78 µg/mL (≈ 2.11 µM), the MIC (Acinetobacter baumannii [5]) was 6.3 µg/mL (≈ 17.1 µM) and the MIC (Klebsiella pneumoniae) was 0.39 µg/mL (≈ 1.06 µM). It also gave an MIC (Escherichia coli [6]) of 1.6 µg/mL, an IC50 [7] of 0.3 µM and an IC50 [8] of 3.3 µM. The MIC50 (Escherichia coli [9]) was 1 µg/mL (≈ 2.71 µM), the MIC90 (Escherichia coli [9]) was 4 µg/mL (≈ 10.8 µM) and the MIC (Escherichia coli [9]; read-out: MIC) was 0.25 to 4 µg/mL (≈ 0.677 to 10.8 µM). The MIC50 (Escherichia coli [10]) was 1 µg/mL (≈ 2.71 µM), the MIC90 (Escherichia coli [10]) was 4 µg/mL (≈ 10.8 µM) and the MIC50 (Escherichia coli [11]) was 1 µg/mL (≈ 2.71 µM). The MIC90 (Escherichia coli [11]) was 4 µg/mL (≈ 10.8 µM), the MIC (Escherichia coli [11]; read-out: MIC) was 0.25 to 4 µg/mL (≈ 0.677 to 10.8 µM) and the MIC50 (Escherichia coli [12]) was 1 µg/mL (≈ 2.71 µM). The MIC90 (Escherichia coli [12]) was 4 µg/mL (≈ 10.8 µM), the MIC (Escherichia coli [12]; read-out: MIC) was 0.25 to 4 µg/mL (≈ 0.677 to 10.8 µM) and the MIC50 (Escherichia coli [13]) was 1 µg/mL (≈ 2.71 µM). For the same molecule, the MIC90 (Escherichia coli [13]) was 4 µg/mL (≈ 10.8 µM), the MIC (Escherichia coli [13]; read-out: MIC) was 0.25 to 4 µg/mL (≈ 0.677 to 10.8 µM) and the MIC50 (Acinetobacter baumannii [14]) was 2 µg/mL (≈ 5.41 µM). The MIC90 (Acinetobacter baumannii [14]) was 16 µg/mL (≈ 43.3 µM), the MIC50 (Acinetobacter baumannii [15]) was 2 µg/mL (≈ 5.41 µM) and the MIC90 (Acinetobacter baumannii [15]) was 16 µg/mL (≈ 43.3 µM). For the same molecule, the MIC (Acinetobacter baumannii [15]; read-out: MIC) was 0.5 to 32 µg/mL (≈ 1.35 to 86.6 µM), the MIC50 (Acinetobacter baumannii [16]) was 2 µg/mL (≈ 5.41 µM) and the MIC90 (Acinetobacter baumannii [16]) was 16 µg/mL (≈ 43.3 µM). For the same molecule, the MIC (Acinetobacter baumannii [16]; read-out: MIC) was 0.5 to 32 µg/mL (≈ 1.35 to 86.6 µM), the MIC50 (Acinetobacter baumannii [17]) was 2 µg/mL (≈ 5.41 µM) and the MIC90 (Acinetobacter baumannii [17]) was 16 µg/mL (≈ 43.3 µM). The MIC (Acinetobacter baumannii [17]; read-out: MIC) was 0.5 to 32 µg/mL (≈ 1.35 to 86.6 µM), the MIC50 (Acinetobacter baumannii [18]) was 2 µg/mL (≈ 5.41 µM) and the MIC90 (Acinetobacter baumannii [18]) was 16 µg/mL (≈ 43.3 µM). The MIC (Acinetobacter baumannii [18]; read-out: MIC) was 0.5 to 32 µg/mL (≈ 1.35 to 86.6 µM), the MIC50 (Acinetobacter baumannii [19]) was 2 µg/mL (≈ 5.41 µM) and the MIC90 (Acinetobacter baumannii [19]) was 16 µg/mL (≈ 43.3 µM). For the same molecule, the MIC (Acinetobacter baumannii [19]; read-out: MIC) was 0.5 to 32 µg/mL (≈ 1.35 to 86.6 µM).

For `Cn1c(CNC2(C)CCC2)cc2cc3c(cc21)CCCc1c-3[nH]c(=O)c(C(=O)O)c1O`, the MIC (Escherichia coli [1]) was 1 µg/mL (≈ 2.37 µM), the MIC (Escherichia coli [2]) was 1 µg/mL (≈ 2.37 µM) and the MIC (Acinetobacter baumannii [4]) was 0.5 µg/mL (≈ 1.19 µM). The MIC (Acinetobacter baumannii [5]) was 1 µg/mL (≈ 2.37 µM), the MIC (Klebsiella pneumoniae) was 1 µg/mL (≈ 2.37 µM) and the MIC (Escherichia coli [6]) was 7.8 µg/mL. For the same molecule, the Ratio (Escherichia coli [20]) was 4 - 16, the “beta t1/2” value (Mus musculus [21]) was 3.1 h and the AUC (Mus musculus [22]) was 4580 ng·h/mL. The Vdss (Mus musculus [23]) was 7.1 L/kg, the bioavailability [24] was 65% and the Fu [25] was 0.047.

For `CCNCc1cc2cc3c(cc2n1C)CCCCc1c-3[nH]c(=O)c(C(=O)O)c1O`, the MIC (Escherichia coli [1]) was 3.1 µg/mL (≈ 7.84 µM), the MIC (Escherichia coli [2]) was 0.78 µg/mL (≈ 1.97 µM) and the IC50 [7] was 0.8 µM. For the same molecule, the IC50 [8] was 15.3 µM.
